An excerpt weighted towards active compounds, which were near 2.3% of everything screened.
CR mimetic SO: yeast age-related superoxide inhibition as caloric restriction mimetic; S. cerevisiae aged cells, superoxide DHE fluorescence; hits give low values; superoxide response (% of plate mean), % at 10 µM; hit rate 0.18% among 330,000;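 active = superoxide response under a set limit, about three screen SD below normal, cut at about 65% in these data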;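 note: yeast aged for seven days with compound at 30 °C before DHE staining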
TRPC6 act: mouse TRPC6 channel activation. HEK293-TRPC6 membrane potential dye fluorescence; hits give high values. B-score at 10 µM. hit rate 0.13% among 310,000. AID 2550;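 active = B-score of the integrated fluorescence ratio above library mean plus 3 SD, and starting fluorescence ratio within library mean plus 5 SD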;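 note: higher score means more depolarization so channel activation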
TRPC6 inh: blocks the mouse TRPC6 cation channel; HEK293-TRPC6, membrane potential dye, ACh-evoked depolarization; hits give low values; hit rate 1.1% among 310,000; AID 2553; B-score at 10 µM; Q61143;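 active = B-score under library mean minus 3 SD, initial fluorescence not abnormally high, positive integrated signal ratio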;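 note: B-score derived from integrated fluorescence ratio over the kinetic read; more negative B-score means stronger inhibition of depolarization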
TRPC4 act: TRPC4 (mouse) channel activation. hit rate 0.49% among 310,000. HEK293 TRPC4beta/mu-opioid, Fluo4 calcium fluorescence; hits give high values. Q9QUQ5. B-score at 10 µM. AID 2237;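 active = B-score above 5 SD of library B-scores, and initial fluorescence ratio not above library mean plus 5 SD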;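 note: positive B-score marks a calcium rise read as TRPC4 activation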
Target sequence (Q9QUQ5 whole entry, looked up): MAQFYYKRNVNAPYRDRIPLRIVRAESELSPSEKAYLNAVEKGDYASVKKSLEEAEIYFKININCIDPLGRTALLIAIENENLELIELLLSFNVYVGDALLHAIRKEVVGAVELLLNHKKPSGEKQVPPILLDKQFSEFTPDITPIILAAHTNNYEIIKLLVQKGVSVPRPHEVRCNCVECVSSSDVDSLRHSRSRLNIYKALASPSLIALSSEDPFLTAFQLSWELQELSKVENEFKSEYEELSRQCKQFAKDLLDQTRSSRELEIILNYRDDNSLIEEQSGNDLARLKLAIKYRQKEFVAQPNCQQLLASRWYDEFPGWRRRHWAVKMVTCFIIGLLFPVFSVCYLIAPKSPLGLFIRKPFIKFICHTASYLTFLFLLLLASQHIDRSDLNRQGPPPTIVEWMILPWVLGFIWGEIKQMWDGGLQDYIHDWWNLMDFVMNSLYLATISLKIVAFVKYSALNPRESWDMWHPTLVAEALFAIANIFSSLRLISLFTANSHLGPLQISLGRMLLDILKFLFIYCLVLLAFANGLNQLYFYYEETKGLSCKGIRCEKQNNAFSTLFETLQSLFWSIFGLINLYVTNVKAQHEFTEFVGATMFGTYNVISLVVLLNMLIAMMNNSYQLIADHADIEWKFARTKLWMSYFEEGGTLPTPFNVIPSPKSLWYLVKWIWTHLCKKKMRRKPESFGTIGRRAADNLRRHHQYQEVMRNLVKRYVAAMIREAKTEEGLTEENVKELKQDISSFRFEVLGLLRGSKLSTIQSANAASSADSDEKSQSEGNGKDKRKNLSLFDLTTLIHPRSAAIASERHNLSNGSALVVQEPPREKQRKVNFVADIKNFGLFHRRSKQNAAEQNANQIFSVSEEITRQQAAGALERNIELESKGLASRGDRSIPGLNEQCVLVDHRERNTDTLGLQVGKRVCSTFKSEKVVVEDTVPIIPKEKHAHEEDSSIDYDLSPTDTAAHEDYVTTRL
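Assay system: HEK293 stable line with TRPC4beta plus mu-opioid receptor. Times: dye 45 min RT, read 110 s. Measured by: kinetic Fluo4 calcium fluorescence. Measure: B score of integrated ratio. Controls: assay buffer as low control, maximal DAMGO as high control.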
TRPC4 PAM: allosterically enhances the mouse TRPC4 cation channel; AID 2227; hit rate 0.42% among 310,000; B-score at 10 µM; Q9QUQ5; HEK293 TRPC4beta/mu-opioid, DAMGO EC20, Fluo-4 Ca2+ flux; hits give high values;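 active = B-score of calcium response area above 5 SD of library B-scores, with initial fluorescence ratio within 5 SD of library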
TRPC4 block: blocks the mouse TRPC4 cation channel | HEK293 TRPC4beta/mu-opioid, DAMGO-evoked Fluo4 calcium flux; hits give low values | AID 2247 | B-score at 10 µM | hit rate 0.39% among 300,000 | Q9QUQ5;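 active = B-score over 3 SD under the library average, no early fluorescence shift, positive overall ratio signal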
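Test system – stable TRPC4beta/mu-opioid receptor HEK293 cells · Probe or stimulus – DAMGO, a submaximal dose followed by a maximal one · Dosing – one concentration per compound · Signal – Fluo4 calcium fluorescence by kinetic imaging, 5 s 1 Hz baseline · Evaluation – per-well B score of integrated baseline-normalized Fluo4 ratio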
TRPC4 sel inh 2: second check of whether TRPC6 inhibitors also affect mouse TRPC4; inhibition, % at 10 µM; hit rate 42% among 920; AID 2776; shares compounds with TRPC6 inh; HEK293 TRPC4/MOR, membrane potential dye fluorescence; channel activated by saturating DAMGO dose;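 active = compounds whose fluorescence signal differed from control wells by over 3 SD, either direction, in both duplicate plates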
TRPC4 spec: selectivity of TRPC6 inhibitors: effect on mouse TRPC4 | activity change, negative = inhibition, % at 10 µM | hit rate 61% among 920 | HEK293 TRPC4/mu-opioid, membrane potential fluorescence | shares compounds with TRPC6 inh | AID 2777;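 active = rise or fall in signal beyond 3 SD of buffer-only wells in both replicate plates, either sign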;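 note: integrated kinetic ratio of fluorescence range over baseline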
HEK293 MPD ctr 2-1: parental HEK293 nonspecific activity of TRPC6 inhibitors, second screen. shares compounds with TRPC6 inh. parental HEK293 membrane potential dye fluorescence; maximal acetylcholine challenge after compound addition. signal change vs control, % at 10 µM. hit rate 31% among 920;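 active = membrane potential signal moving either way by over 3 SD of the maximum-effect control, in both duplicate plates, meaning non-specific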
HEK293 MPD ctr-1: parental HEK293 nonspecific activity of TRPC6 inhibitors. AID 2780. parental HEK293 membrane potential dye fluorescence. shares compounds with TRPC6 inh. membrane potential signal change, % at 10 µM. hit rate 60% among 920;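 active = membrane potential signal shifting up or down by more than 3 SD of buffer-only wells, on both duplicate plates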
HEK293 MPD ctr-2: parental HEK293 nonspecific activity of TRPC6 modulators; shares compounds with TRPC6 inh; membrane potential dye fluorescence; membrane potential signal change, % at 10 µM; hit rate 51% among 2,400; AID 488924;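 active = membrane potential signal moves up or down beyond 5 SD from buffer-only wells, on both duplicate plates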
HEK293 MPD ctr 2-2: parental HEK293 nonspecific activity of TRPC6 modulators, second screen; shares compounds with TRPC6 inh; membrane potential dye fluorescence; after compound, maximal acetylcholine stimulation; inhibition, % at 10 µM; hit rate 14% among 2,400;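 active = membrane potential signal drops by more than 5 SD from the mean control signal, in both duplicate plates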
TRPC4 ctr mod: mouse TRPC4 off-target activity of TRPC6 modulators | percent change from control (negative = decrease, positive = increase), % at 10 µM | shares compounds with TRPC6 inh | hit rate 69% among 2,400 | HEK293 TRPC4/mu-opioid, membrane potential fluorescence;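 active = membrane potential signal moved up or down beyond 5 SD of buffer control wells, in both duplicate plates, actives on both sides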
TRPC4 ctr inh 2: mouse TRPC4 off-target activity of TRPC6 modulators, second screen. shares compounds with TRPC6 inh. HEK293 TRPC4/mu-opioid, membrane potential dye fluorescence; stimulated with maximal-effect DAMGO. inhibition, % at 10 µM. hit rate 55% among 2,400. AID 488928;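 active = drop in membrane potential signal beyond 5 SD of the control wells in both duplicate plates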;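 note: TRPC4 counter screen for TRPC6 hits run under conditions tuned for TRPC6 not TRPC4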
TRPC6 block conf: confirmation of mouse TRPC6 inhibitors; hit rate 43% among 3,300; shares compounds with TRPC6 inh; AID 488960; inhibition, % at 10 µM; HEK293-TRPC6, membrane potential dye, ACh-evoked depolarization;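 active = fluorescence ratio falls more than 5 SD below the full-stimulation control mean, in both duplicate runs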;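 note: integrated fluorescence ratio of peak minus minimum over baseline after agonist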
TRPC6 act confirm: confirmation of mouse TRPC6 activators; activation, % at 10 µM; shares compounds with TRPC6 inh; hit rate 11% among 2,800; HEK293-TRPC6 membrane potential dye fluorescence, FDSS; AID 488961;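 active = ratio signal rise beyond 5 SD above unstimulated control wells' mean, seen in both duplicate runs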
A number is an active result; – = inactive; · = no result given; + = active, no number.

SMILES	CR mimetic SO	TRPC6 act	TRPC6 inh	TRPC4 act	TRPC4 PAM	TRPC4 block	HEK293 MPD ctr-2	HEK293 MPD ctr 2-2	TRPC4 ctr mod	TRPC4 ctr inh 2	TRPC6 block conf	TRPC6 act confirm	others
CN(C)c1cc(NC(=O)CN2CCCC2)c2ccccc2n1	–	–	-7.16	–	–	–	·	·	·	·	–	–	TRPC4 sel inh 2=65.5%;TRPC4 spec=-19.5%;HEK293 MPD ctr 2-1=–;HEK293 MPD ctr-1=-323.5%
NCCNC[C@@H]1COC2(CCCCCCCCCCC2)O1	–	–	-6.9	–	–	–	·	·	·	·	62%	–	TRPC4 sel inh 2=33%;TRPC4 spec=1.8%;HEK293 MPD ctr 2-1=–;HEK293 MPD ctr-1=7.8%
Cc1cc(C(=O)N/N=C/c2c(C)[nH]n(-c3ccccc3)c2=O)n[nH]1	–	–	-7.9	–	–	–	·	·	·	·	–	–	TRPC4 sel inh 2=–;TRPC4 spec=-23%;HEK293 MPD ctr 2-1=–;HEK293 MPD ctr-1=-328%
Cn1c(/C=N/Nc2nc3ccccc3[nH]2)nc2ccccc21	–	–	-9.7	–	–	–	–	–	-10%	–	–	–
O=c1[nH]c(CN2CCN(C/C=C/c3ccccc3)CC2)nc2cc(Cl)ccc12	–	–	-5.3	–	–	–	–	–	8.5%	44.0%	–	–
C=CCOc1nc2c(c(=O)n(Cc3ccc(Cl)cc3)c(=O)n2C)n1C	–	–	–	–	–	–	·	·	·	·	·	·
Cc1ccc(C(=O)C[n+]2cc(-c3ccc(C)cc3)n3c2CCCCC3)cc1	–	12	-5.4	–	–	–	265%	–	48%	42%	51%	90%
Cc1nn(-c2ccccc2)c(Cl)c1/C=N/NC(=O)c1ccnn1C	–	–	–	–	–	–	·	·	·	·	·	·
Cc1c(/C=N/Nc2nc3ccccc3[nH]2)c2ccccc2n1C	–	–	-15	–	–	–	-192%	74%	-40%	97%	68%	–
CCC(C)n1c(/C=C/c2ccccc2)nc2ccccc21 (stereo not given)	–	–	-5.07	–	–	–	105.5%	–	15.5%	–	–	–
Cc1ccc(C)c(S(=O)(=O)N2CCN(C(=O)c3ccnn3C)CC2)c1	–	–	–	–	–	–	·	·	·	·	·	·
COc1cc(CNCCc2ccccc2F)ccc1OCc1ccc(Cl)nc1	–	–	-7.7	–	–	–	·	·	·	·	60%	–	TRPC4 sel inh 2=48%;TRPC4 spec=–;HEK293 MPD ctr 2-1=226%;HEK293 MPD ctr-1=3.9%
O=C(Nc1cccc([N+](=O)[O-])c1)c1cc(S(=O)(=O)Nc2ccccn2)ccc1Cl	–	–	–	–	–	–	·	·	·	·	·	·
COc1ccc(CN(C)C(C)C(=O)Nc2ccc(S(=O)(=O)N3CCCC3)cc2)c(OC)c1OC (stereo not given)	–	–	–	–	–	–	·	·	·	·	·	·
O=C(CSc1nc(Nc2ccccc2)nc(N2CCOCC2)n1)N1CCCC1	–	–	–	–	–	–	·	·	·	·	·	·
COC(=O)c1ccccc1OCC(=O)NC1CCCCC1	–	–	-5.3	–	–	–	–	–	8.0%	–	–	·
CCc1ccc(CNc2ccc3c(c2)ncn3C)cc1	–	–	-6.31	–	–	–	–	–	-14.5%	61.0%	37.0%	–
Cc1cccc2cc(C(c3nnnn3Cc3ccccc3)N3CCN(c4ccccc4)CC3)c(=O)[nH]c12 (stereo not given)	–	–	–	–	–	–	·	·	·	·	·	·
CCn1ccnc1CN1CCC(n2nccc2NC(=O)CCc2ccccc2)CC1	–	–	–	–	–	–	·	·	·	·	·	·
CC(C)(C)NC(=O)CON=C1c2ccccc2-c2ccccc21	–	–	–	–	–	–	·	·	·	·	·	·
CN(CC(=O)Nc1cccc(F)c1)C(=O)c1ccc(N2CCOCC2)c([N+](=O)[O-])c1	–	–	-7	–	–	–	–	–	92%	76%	–	–
N#Cc1c(-c2cccs2)nc(SCC(=O)c2cccs2)[nH]c1=O	–	12.1	–	–	–	–	114.0%	–	25.5%	–	–	40.0%
OC(CNc1ncnc2sccc12)c1ccccc1 (stereo not given)	–	–	–	–	–	–	·	·	·	·	·	·
Cc1ccc(-c2nn(-c3cccc(F)c3)cc2CNCc2cccnc2)o1	–	–	-5.7	121	–	–	–	–	41%	85%	–	–
Cc1ccc(-c2n[nH]c(=O)c3ccccc23)cc1S(=O)(=O)N(C)C	–	–	–	–	–	–	·	·	·	·	·	·
SMILES	CR mimetic SO	TRPC6 act	TRPC6 inh	TRPC4 act	TRPC4 PAM	TRPC4 block	HEK293 MPD ctr-2	HEK293 MPD ctr 2-2	TRPC4 ctr mod	TRPC4 ctr inh 2	TRPC6 block conf	TRPC6 act confirm	others
NCC(c1ccccc1)(c1ccccc1)c1ccccc1	–	–	-6.6	117	–	-8	–	–	18%	74%	42%	–
COc1ccc(CC(=O)Nc2ccc(S(=O)(=O)Nc3cc(C)on3)cc2)cc1	–	–	–	–	–	–	·	·	·	·	·	·
CN(C)c1cc(NC(=O)CNC(C)(C)CC(C)(C)C)c2ccccc2n1	–	–	–	–	–	–	·	·	·	·	·	·
CCOC(=O)c1cnc2ccc(OCC)cc2c1N1CCN(c2ccccc2OC)CC1	–	–	–	–	–	–	·	·	·	·	·	·
COc1ccc(N2CCN(C(=O)COC(=O)c3ccco3)CC2)cc1	–	–	–	–	–	–	·	·	·	·	·	·
Cc1cccc(C(=O)N2CCc3ccccc3C2)c1[N+](=O)[O-]	–	–	-5.31	–	–	–	–	–	15.5%	–	–	–
O=S(=O)(/C=C/c1ccccc1)n1cnc2ccccc21	–	–	–	–	–	–	·	·	·	·	·	·
CN1CCN(c2ccccc2NC(=O)c2ccc(Br)o2)CC1	–	–	-9.6	–	–	–	·	·	·	·	87%	–	TRPC4 sel inh 2=28%;TRPC4 spec=–;HEK293 MPD ctr 2-1=–;HEK293 MPD ctr-1=–
Cc1ccc(-c2nc3ncccn3c2Nc2ccccc2C)o1	–	–	-5.8	–	–	–	-115%	–	-18%	68%	–	–

Source: PubChem
